# Measurements published in ChEMBL document CHEMBL1158370, “New antimalarial and cytotoxic 4-nerolidylcatechol derivatives” (Eur J Med Chem, 2009).
# Tests used:
# Plasmodium falciparum [1] = assay: Antimalarial activity against Plasmodium falciparum K1; format: functional, organism-based
# Summary of the method: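 P. falciparum K1 (multidrug-resistant) cultured with compound at serial dilutions; growth measured as percentage reduction versus untreated controls; IC50 derived by probit analysis. Only compounds active in the preliminary single-concentration screen went on to this step.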
# HL-60 = assay: Cytotoxicity against human HL60 cells after 72 hrs by MTT assay; format: functional, cell-based; conditions: HL-60, 72 h
# Summary of the method: (§1)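 Human tumour lines were grown in RPMI 1640 with 10% fetal bovine serum and 1% antibiotics at 37 °C under 5% CO2. Plating densities were 0.7 × 10⁵ for HCT-8, 0.6 × 10⁵ for SF-295 and 0.3 × 10⁶ for HL-60. Samples came from a 5 mg/mL DMSO stock and were incubated 72 h. MTT read at 550 nm; growth inhibition relative to […]. Triplicate, two independent experiments.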
# HCT-8 = assay: Cytotoxicity against human HCT8 cells after 72 hrs by MTT assay; format: functional, cell-based; summary of the method: as §1
# SF-295 = assay: Cytotoxicity against human SF295 cells after 72 hrs by MTT assay; format: functional, cell-based; summary of the method: as §1
# MDA-MB-435 = assay: Cytotoxicity against human MDA-MB-435 cells after 72 hrs by MTT assay; format: functional, cell-based
# Plasmodium falciparum [2] = assay: Antimalarial activity against Plasmodium falciparum K1 at 50 ug/mL; format: functional
# Summary of the method: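 Preliminary screen against P. falciparum K1 at two concentrations, printed as 50 and 2.5 (unit unclear). Parasite growth given as percentage reduction versus untreated controls.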
compound,measurement,setting,value
Oc1ccccc1O [CATECHOL],IC50,Plasmodium falciparum [1],80.7 µM
same,IC50,HL-60,1.08 µg/mL
same,IC50,"HCT-8; Homo sapiens, HCT-8, 72 h, read-out: IC50",13.5 µg/mL
same,IC50,"SF-295; Homo sapiens, SF-295, 72 h, read-out: IC50",12.9 µg/mL
same,IC50,"MDA-MB-435; Homo sapiens, MDA-MB-435, 72 h, read-out: IC50",> 25 µg/mL
C=C[C@@](C)(O)CC/C=C(/C)CCC=C(C)C [NEROLIDIOL],inhibition at 50 µg/mL,Plasmodium falciparum [2],50%
same,IC50,HCT-8; hct-8,Not Active
same,IC50,SF-295; sf-295,Not Active
same,IC50,MDA-MB-435; mda-mb-435,Not Active
CCN(CC)CCCC(C)Nc1ccnc2cc(Cl)ccc12 (stereo unspecified) [CHLOROQUINE PHOSPHATE],IC50,Plasmodium falciparum [1],0.89 µM
C=C[C@H]1CN2CC[C@H]1C[C@H]2[C@H](O)c1ccnc2ccc(OC)cc12 [QUININE],IC50,Plasmodium falciparum [1],0.012 µM
